Laboratory results reported in ChEMBL document CHEMBL4422663, “Suppression of Tumor Growth and Metastases by Targeted Intervention in Urokinase Activity with Cyclic Peptides” (J Med Chem, 2019).
Calls of active or inactive are those of the source. No cut-off for these calls is given here. Positions of bridges follow the written chain, without caps; N, C: chain ends. Residues, ends and D or L forms follow the SMILES beside them.

Key:
[1] = target: Urokinase-type plasminogen activator (Mus musculus) (UniProt P06869); test: Inhibition of the intrinsic peri-cellular uPA in mouse CT26 cells assessed as reduction in cell invasion at 100 uM […] by transwell assay; format: cell-based
Urokinase-type plasminogen activator (Mus musculus), sequence (P06869 21-178 limits assumed): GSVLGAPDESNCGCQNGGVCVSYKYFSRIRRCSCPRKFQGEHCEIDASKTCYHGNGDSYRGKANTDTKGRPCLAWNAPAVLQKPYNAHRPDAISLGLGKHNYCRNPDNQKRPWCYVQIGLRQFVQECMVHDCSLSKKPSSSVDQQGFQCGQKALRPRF
Urokinase-type plasminogen activator (Mus musculus), sequence (P06869 180-433 limits assumed): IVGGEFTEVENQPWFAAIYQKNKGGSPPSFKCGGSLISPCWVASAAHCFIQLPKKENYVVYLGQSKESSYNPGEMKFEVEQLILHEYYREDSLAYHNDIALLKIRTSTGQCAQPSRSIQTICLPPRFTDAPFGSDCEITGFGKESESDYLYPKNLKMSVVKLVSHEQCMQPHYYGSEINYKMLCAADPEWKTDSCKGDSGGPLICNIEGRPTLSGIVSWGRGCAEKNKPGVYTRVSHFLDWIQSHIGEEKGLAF
Summary of the method: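 CT-26 cells, 2×10^5 per Matrigel-coated Transwell top chamber in serum-free DMEM with peptide; 10% serum medium below. After 24 h, invaded underside cells stained with 0.1% crystal violet, eluted in 33% acetic acid, read at A570 and normalized to untreated (100%). Triplicates. The legend gives a 0.1–100 μM dose range, with IC50 derived from the dose-response.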

MCF7 = test: Anti-invasive activity in human MCF7 cells at 100 uM measured every hour by transwell assay; format: functional, cell-based
[2] = target: Urokinase-type plasminogen activator (Mus musculus) (UniProt P06869); test: Inhibition of the intrinsic peri-cellular uPA in mouse CT26 cells assessed as reduction in cell migration at 100 uM measured every hour by wound healing assay relative to control; format: cell-based
CT26 [3] = test: Cytotoxicity against mouse CT26 cells at 100 uM; format: cell-based; conditions: ct26, 100 µM
Plasma kallikrein [4] = target: Plasma kallikrein (Mus musculus, UniProt P26262); test: Inhibition of mouse plasma kallikrein preincubated for 15 mins followed by chromogenic substrate addition
Plasma kallikrein (Mus musculus, UniProt P26262), sequence (P26262 20-390 limits assumed): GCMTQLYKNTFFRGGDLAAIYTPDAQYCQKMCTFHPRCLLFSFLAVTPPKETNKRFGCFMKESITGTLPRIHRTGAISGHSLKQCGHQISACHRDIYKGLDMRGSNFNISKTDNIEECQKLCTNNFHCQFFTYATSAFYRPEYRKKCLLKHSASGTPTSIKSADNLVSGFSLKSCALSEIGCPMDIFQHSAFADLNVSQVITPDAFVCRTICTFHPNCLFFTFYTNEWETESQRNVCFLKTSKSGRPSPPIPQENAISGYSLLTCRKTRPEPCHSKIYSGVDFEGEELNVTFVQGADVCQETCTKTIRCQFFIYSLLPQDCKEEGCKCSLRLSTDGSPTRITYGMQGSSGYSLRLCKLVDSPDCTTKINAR
Plasma kallikrein (Mus musculus, UniProt P26262), sequence (P26262 391-638 limits assumed): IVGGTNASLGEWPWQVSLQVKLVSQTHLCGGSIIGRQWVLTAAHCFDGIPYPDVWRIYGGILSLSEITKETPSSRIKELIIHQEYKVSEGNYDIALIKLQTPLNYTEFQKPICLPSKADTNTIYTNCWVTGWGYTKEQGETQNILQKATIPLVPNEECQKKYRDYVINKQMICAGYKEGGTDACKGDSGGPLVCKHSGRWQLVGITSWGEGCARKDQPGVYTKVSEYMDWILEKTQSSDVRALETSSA

Coagulation factor XI = Coagulation factor XI (Homo sapiens, UniProt P03951); test: Inhibition of human factor 11a preincubated for 15 mins followed by chromogenic substrate addition
Coagulation factor XI, sequence (P03951 19-387 limits assumed): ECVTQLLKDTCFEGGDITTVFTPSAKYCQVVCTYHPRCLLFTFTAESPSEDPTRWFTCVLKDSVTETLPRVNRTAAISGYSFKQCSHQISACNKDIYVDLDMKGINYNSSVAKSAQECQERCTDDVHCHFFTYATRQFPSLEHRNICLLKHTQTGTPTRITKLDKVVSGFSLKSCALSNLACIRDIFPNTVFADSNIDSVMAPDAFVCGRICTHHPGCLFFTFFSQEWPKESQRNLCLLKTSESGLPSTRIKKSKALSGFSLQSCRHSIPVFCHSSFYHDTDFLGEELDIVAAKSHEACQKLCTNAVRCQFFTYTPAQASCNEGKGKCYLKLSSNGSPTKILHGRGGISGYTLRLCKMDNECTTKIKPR
Coagulation factor XI, sequence (P03951 388-625 limits assumed): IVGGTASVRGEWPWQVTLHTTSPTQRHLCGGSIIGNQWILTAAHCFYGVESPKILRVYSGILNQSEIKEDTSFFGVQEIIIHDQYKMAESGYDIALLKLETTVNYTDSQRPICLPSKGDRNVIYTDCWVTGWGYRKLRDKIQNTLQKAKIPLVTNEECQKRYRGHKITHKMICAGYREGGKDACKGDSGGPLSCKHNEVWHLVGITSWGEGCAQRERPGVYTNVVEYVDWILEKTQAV

[5] = target: T1, Urokinase-type plasminogen activator (Mus musculus, UniProt P06869); test: Inhibition of mouse uPA preincubated for 15 mins followed by chromogenic substrate addition
T1 sequence (P06869 21-178 limits assumed): as the sequence (P06869 21-178 limits assumed) above
T1 sequence (P06869 180-433 limits assumed): as the sequence (P06869 180-433 limits assumed) above

[6] = target: Urokinase-type plasminogen activator (Mus musculus) (UniProt P06869); test: Binding affinity to mouse uPA assessed as dissociation rate constant after 600 secs by SPR assay
[7] = target: T1, Urokinase-type plasminogen activator; test: Inhibition of mouse uPA
Plasma kallikrein [8] = target: Plasma kallikrein (Homo sapiens, UniProt P03952); test: Inhibition of human plasma kallikrein preincubated for 15 mins followed by chromogenic substrate addition
Plasma kallikrein (Homo sapiens, UniProt P03952), sequence (P03952 20-390 limits assumed): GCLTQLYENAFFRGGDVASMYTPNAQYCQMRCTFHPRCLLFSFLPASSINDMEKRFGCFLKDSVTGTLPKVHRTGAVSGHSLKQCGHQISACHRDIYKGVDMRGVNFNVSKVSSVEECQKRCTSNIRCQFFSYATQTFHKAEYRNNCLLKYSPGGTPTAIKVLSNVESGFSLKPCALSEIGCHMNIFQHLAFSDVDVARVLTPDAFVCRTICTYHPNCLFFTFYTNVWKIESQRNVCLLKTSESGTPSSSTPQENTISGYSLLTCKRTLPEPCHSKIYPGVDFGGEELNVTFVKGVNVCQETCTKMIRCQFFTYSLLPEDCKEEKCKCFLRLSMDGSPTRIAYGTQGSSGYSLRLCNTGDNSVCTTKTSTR
Plasma kallikrein (Homo sapiens, UniProt P03952), sequence (P03952 391-638 limits assumed): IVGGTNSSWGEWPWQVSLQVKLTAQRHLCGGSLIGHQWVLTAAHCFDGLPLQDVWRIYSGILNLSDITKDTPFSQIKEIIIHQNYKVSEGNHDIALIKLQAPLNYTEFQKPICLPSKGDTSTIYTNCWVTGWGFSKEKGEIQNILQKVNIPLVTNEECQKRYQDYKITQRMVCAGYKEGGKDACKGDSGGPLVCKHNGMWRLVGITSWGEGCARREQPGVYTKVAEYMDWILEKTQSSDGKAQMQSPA

[9] = Inhibition of mouse trypsin preincubated for 15 mins followed by chromogenic substrate addition
Prothrombin [10] = target: Prothrombin (Homo sapiens, UniProt P00734); test: Inhibition of human thrombin preincubated for 15 mins followed by chromogenic substrate addition
Prothrombin [11] = target: Prothrombin (Mus musculus, UniProt P19221); test: Inhibition of mouse thrombin preincubated for 15 mins followed by chromogenic substrate addition
[12] = target: T1, Urokinase-type plasminogen activator; test: Binding affinity to mouse uPA expressed in HEK2936E cells by ITC assay
[13] = target: Tissue-type plasminogen activator (Homo sapiens, UniProt P00750); test: Inhibition of human tissue-type plasminogen activator preincubated for 15 mins followed by chromogenic substrate addition
Tissue-type plasminogen activator (Homo sapiens, UniProt P00750), sequence (P00750 whole entry): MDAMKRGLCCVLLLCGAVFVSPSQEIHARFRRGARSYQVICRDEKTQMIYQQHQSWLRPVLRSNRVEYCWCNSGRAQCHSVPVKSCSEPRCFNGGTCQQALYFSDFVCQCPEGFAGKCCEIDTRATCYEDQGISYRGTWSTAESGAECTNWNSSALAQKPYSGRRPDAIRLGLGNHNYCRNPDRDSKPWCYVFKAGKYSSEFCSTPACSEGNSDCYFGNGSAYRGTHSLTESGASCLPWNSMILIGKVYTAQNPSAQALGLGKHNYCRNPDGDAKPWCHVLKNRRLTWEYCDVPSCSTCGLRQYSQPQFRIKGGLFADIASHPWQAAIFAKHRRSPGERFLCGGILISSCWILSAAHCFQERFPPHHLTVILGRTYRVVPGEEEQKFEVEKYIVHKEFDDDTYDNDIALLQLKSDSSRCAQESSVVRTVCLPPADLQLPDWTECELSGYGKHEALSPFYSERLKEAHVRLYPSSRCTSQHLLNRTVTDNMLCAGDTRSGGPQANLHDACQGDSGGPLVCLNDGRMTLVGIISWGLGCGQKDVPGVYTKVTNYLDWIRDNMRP

[14] = target: T2, Suppressor of tumorigenicity 14 protein (Homo sapiens, UniProt Q9Y5Y6); test: Inhibition of human matriptase preincubated for 15 mins followed by chromogenic substrate addition
T2 sequence (Q9Y5Y6 whole entry): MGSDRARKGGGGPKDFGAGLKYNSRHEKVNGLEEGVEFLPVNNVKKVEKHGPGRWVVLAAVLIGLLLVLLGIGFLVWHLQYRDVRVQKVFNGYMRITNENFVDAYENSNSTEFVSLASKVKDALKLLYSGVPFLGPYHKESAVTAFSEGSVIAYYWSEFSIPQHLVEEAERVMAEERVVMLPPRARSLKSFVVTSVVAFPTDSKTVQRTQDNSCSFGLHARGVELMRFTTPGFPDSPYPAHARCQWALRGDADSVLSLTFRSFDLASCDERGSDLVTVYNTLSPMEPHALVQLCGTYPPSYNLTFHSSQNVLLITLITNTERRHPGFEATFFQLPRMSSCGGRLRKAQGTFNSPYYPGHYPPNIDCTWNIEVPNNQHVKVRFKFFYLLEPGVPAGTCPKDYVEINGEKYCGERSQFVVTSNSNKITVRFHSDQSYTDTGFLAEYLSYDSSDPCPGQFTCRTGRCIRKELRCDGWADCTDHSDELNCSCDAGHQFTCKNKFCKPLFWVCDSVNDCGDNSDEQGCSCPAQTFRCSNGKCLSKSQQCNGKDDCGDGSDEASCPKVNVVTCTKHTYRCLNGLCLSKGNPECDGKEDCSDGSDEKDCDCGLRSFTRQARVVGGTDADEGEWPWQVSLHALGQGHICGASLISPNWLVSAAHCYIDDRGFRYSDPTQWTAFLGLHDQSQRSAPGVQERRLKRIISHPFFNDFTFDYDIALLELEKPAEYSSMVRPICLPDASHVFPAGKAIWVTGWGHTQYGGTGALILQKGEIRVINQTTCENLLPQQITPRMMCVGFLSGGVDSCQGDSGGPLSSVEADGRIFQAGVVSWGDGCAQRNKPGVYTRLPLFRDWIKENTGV

[15] = target: T1, Urokinase-type plasminogen activator; test: Binding affinity to mouse uPA by SPR assay
[16] = target: Urokinase-type plasminogen activator (Mus musculus) (UniProt P06869); test: Inhibition of the intrinsic peri-cellular uPA in mouse CT26 cells assessed as reduction in cell invasion at 33 to 100 uM by Transwell invasion assay relative to control
[17] = target: Urokinase-type plasminogen activator (Mus musculus) (UniProt P06869); test: Inhibition of the intrinsic peri-cellular uPA in mouse CT26 cells assessed as reduction in cell migration at 30 to 100 uM measured every hour by wound healing assay relative to control; format: cell-based
[18] = target: Tissue-type plasminogen activator (Mus musculus, UniProt P11214); test: Inhibition of mouse tissue-type plasminogen activator preincubated for 15 mins followed by chromogenic substrate addition
Tissue-type plasminogen activator (Mus musculus, UniProt P11214), sequence (P11214 whole entry): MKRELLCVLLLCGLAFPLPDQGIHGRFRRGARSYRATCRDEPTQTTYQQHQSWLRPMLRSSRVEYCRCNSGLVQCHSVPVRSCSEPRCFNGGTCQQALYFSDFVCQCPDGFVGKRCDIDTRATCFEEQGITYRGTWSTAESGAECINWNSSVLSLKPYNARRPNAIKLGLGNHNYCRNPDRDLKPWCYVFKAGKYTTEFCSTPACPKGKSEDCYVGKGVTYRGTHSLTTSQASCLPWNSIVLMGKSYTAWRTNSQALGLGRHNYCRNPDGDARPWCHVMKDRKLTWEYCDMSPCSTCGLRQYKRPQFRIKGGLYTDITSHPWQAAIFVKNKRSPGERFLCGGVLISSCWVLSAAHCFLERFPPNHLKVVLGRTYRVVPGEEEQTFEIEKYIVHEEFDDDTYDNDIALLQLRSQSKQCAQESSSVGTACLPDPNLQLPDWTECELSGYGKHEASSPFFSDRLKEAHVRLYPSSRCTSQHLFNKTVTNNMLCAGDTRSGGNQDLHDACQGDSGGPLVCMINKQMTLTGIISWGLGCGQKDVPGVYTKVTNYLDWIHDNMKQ

Plasminogen [19] = target: Plasminogen (Homo sapiens, UniProt P00747); test: Inhibition of human plasmin preincubated for 15 mins followed by chromogenic substrate addition
[20] = target: T1, Urokinase-type plasminogen activator; test: Inhibition of mouse uPA serine protease domain preincubated for 15 mins followed by chromogenic substrate addition
Plasminogen [21] = target: Plasminogen (Mus musculus, UniProt P20918); test: Inhibition of mouse plasmin preincubated for 15 mins followed by chromogenic substrate addition
Plasminogen (Mus musculus, UniProt P20918), sequence (P20918 98-581 limits assumed): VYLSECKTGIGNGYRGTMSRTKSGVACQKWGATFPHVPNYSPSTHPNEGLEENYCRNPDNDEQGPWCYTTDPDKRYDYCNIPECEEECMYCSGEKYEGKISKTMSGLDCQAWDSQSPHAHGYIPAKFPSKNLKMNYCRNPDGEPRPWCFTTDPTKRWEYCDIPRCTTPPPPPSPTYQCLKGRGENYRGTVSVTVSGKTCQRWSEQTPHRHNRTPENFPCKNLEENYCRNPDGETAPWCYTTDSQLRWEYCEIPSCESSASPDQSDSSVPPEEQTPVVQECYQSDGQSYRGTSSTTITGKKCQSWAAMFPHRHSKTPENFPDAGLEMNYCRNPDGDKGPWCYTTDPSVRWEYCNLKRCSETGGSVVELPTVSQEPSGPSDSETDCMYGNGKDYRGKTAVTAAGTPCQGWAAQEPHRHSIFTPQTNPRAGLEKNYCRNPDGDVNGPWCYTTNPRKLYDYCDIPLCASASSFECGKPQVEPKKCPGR
Plasminogen (Mus musculus, UniProt P20918), sequence (P20918 582-812 limits assumed): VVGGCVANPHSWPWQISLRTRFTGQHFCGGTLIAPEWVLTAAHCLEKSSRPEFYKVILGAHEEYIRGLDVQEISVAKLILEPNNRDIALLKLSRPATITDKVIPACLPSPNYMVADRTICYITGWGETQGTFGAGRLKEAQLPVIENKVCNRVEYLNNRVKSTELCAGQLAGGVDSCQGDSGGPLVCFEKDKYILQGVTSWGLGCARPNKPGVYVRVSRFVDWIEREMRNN

[22] = target: Urokinase-type plasminogen activator (Homo sapiens, UniProt P00749); test: Inhibition of human uPA preincubated for 15 mins followed by chromogenic substrate addition
[23] = target: Vitamin K-dependent protein C (Homo sapiens, UniProt P04070); test: Inhibition of human activated protein C preincubated for 15 mins followed by chromogenic substrate addition
CT26 [24] = test: Antimetastatic activity against mouse CT26 cells allografted in Balb/c mouse assessed as reduction genomic DNA of metastatic cells at 12.3 mg/kg, ip administered daily for 15 days by qPCR analysis; format: functional, organism-based
Summary of the method: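 Male Balb/c mice (~20 g, 6/group) given 10^6 GFP-CT-26 cells i.v. in 200 µl mixed with peptide or saline, then daily i.p. peptide Day 1–15; sacrificed Day 16. Lung total DNA isolated after homogenization; 200 ng per SYBR Green qPCR, quantified against standard curve of CT-26 DNA spiked into normal lung DNA (0.135%-100%).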

CT26 [25] = test: Antimetastatic activity against GFP-fused mouse CT26 cells allografted in Balb/c mouse assessed as reduction in tumor nodule numbers at 12.3 mg/kg, ip administered daily for 15 days by fluorescence-based assay; format: functional, organism-based
Summary of the method: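 Lung metastasis model: male Balb/c mice (~20 g, 6/group) given 10^6 GFP-CT-26 cells i.v. with peptide or saline, daily i.p. dosing Day 1–15, sacrificed Day 16. Surface tumor nodules on pleural surfaces counted per lung after soaking in formaldehyde.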

CT26 [26] = test: Anti-tumor activity against […] mouse CT26 cells allografted in Balb/c mouse assessed as tumor growth inhibition at 12.3 mg/kg, ip administered daily for 15 days and measured on day 16 by […]; format: functional; conditions: read-out: TGI
Summary of the method: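 CT-26 cells implanted subcutaneously in right flank of Balb/c mice; once tumors reached about 150~200 mm3, daily intraperitoneal dosing with peptide or saline for 15 days. Mice sacrificed on Day 16; tumors resected and weighed; tumor growth reduction relative to saline group.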

CT26 [27] = test: Antimetastatic activity against GFP-fused mouse CT26 cells allografted in Balb/c mouse assessed as reduction in relative fluorescence at 12.3 mg/kg, ip administered daily for 15 days by fluorescence-based assay; format: functional, organism-based
Summary of the method: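 Lung metastasis model: male Balb/c mice (~20 g, 6/group) given 10^6 GFP-CT-26 cells i.v. with peptide or saline, daily i.p. dosing Day 1–15, sacrificed Day 16. Resected lungs imaged for GFP with 488 nm excitation, emission 520; signal collected over 20×20 mm2 per lung; non-implanted normal group used for background subtraction.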

[28] = Toxicity in Balb/c mouse allografted with mouse CT26 cells assessed as effect on body weight at 12.3 mg/kg, ip administered daily for 15 days; format: organism-based; conditions: in vivo, 360 h
Summary of the method: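 CT-26 tumour-bearing Balb/c mice dosed i.p. daily with peptide or saline; body weights recorded daily over the 15 days.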

CT26 [29] = test: Antimetastatic activity against GFP-fused mouse CT26 cells allografted in Balb/c mouse assessed as reduction in hyperplastic weights at 12.3 mg/kg, ip administered daily for 15 days by fluorescence-based assay; format: functional, organism-based
Summary of the method: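 Lung metastasis model: male Balb/c mice (~20 g, 6/group) given 10^6 GFP-CT-26 cells i.v. with peptide or saline, then daily i.p. dosing Day 1–15. Lungs resected and weighed immediately at sacrifice on Day 16; hyperplastic weight = lung weight minus weight of lungs from non-implanted normal mice.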

CT26 [30] = test: Antimetastatic activity against mouse CT26 cells allografted in Balb/c mouse at 12.3 mg/kg, ip administered daily for 15 days by hematoxylin and eosin staining -based assay; format: functional, organism-based
Summary of the method: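 Lung metastasis model: male Balb/c mice given 10^6 GFP-CT-26 cells i.v., daily i.p. dosing Day 1–15, sacrificed Day 16. Formalin-fixed, paraffin-embedded lung sections stained with H&E for histology alongside normal lungs.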

[31] = target: Urokinase-type plasminogen activator (Mus musculus) (UniProt P06869); test: Inhibition of the intrinsic peri-cellular uPA in mouse CT26 cells assessed as reduction in cell invasion measured every hour by transwell assay; format: cell-based

| Compound | Activity (CT26 [3]) | Ki (Plasma kallikrein [4]) [µM] | Ki (Coagulation factor XI) [µM] | Ki [5] [µM] | Ki [7] [µM] | Ki (Plasma kallikrein [8]) [µM] | Ki [9] [µM] | Ki (Prothrombin [10]) [µM] | Ki (Prothrombin [11]) [µM] | Kd [12] [µM] | Ki [13] [µM] | Ki [14] [µM] | Kd [15] [µM] | inhibition [17] [%] | Ki [18] [µM] | Ki (Plasminogen [19]) [µM] | Ki [20] [µM] | Ki (Plasminogen [21]) [µM] | Ki [22] [µM] | Ki [23] [µM] | other results |
| --- | --- | --- | --- | --- | --- | --- | --- | --- | --- | --- | --- | --- | --- | --- | --- | --- | --- | --- | --- | --- | --- |
| CC[C@H](C)[C@@H]1NC(=O)[C@H](Cc2ccc(O)cc2)NC(=O)[C@H](C)NC(=O)[C@H](CO)NC(=O)[C@H](Cc2ccc(O)cc2)NC(=O)[C@H](C)NC(=O)[C@@H]2CCCN2C(=O)[C@@H](N)CSSC[C@@H](C(=O)O)NC(=O)CNC1=O (H-CPAYSAYIGC-OH; disulfide 1-10) | Non-Toxic |  |  |  |  |  |  |  |  |  |  |  |  |  |  |  |  |  |  |  | inhibition [1]: inactive; Activity (MCF7): inactive; inhibition [2]: inactive |
| CC[C@H](C)[C@@H]1NC(=O)[C@H](Cc2ccc(O)cc2)NC(=O)[C@H](CCCNC(=N)N)NC(=O)[C@H](CO)NC(=O)[C@H](Cc2ccc(O)cc2)NC(=O)[C@H](C)NC(=O)[C@@H]2CCCN2C(=O)[C@@H](NC(C)=O)CSSC[C@@H](C(N)=O)NC(=O)CNC1=O (Ac-CPAYSRYIGC-NH2; disulfide 1-10) | Non-Toxic | > 25 | > 25 | 0.02 | 0.02 | > 25 | 1.6 | > 25 | > 25 | 0.0421 | > 25 | > 25 | 0.0147 | 30 | > 25 | > 25 | 0.246 | > 25 | 0.903 | > 25 | K [6]: 0.0064 s⁻¹; inhibition [16]: 70 to 80% |
| CC(=O)N[C@H]1CSSC[C@@H](C(N)=O)NC(=O)[C@H](CC(=O)O)NC(=O)[C@H](CC(C)C)NC(=O)[C@H](Cc2ccc(O)cc2)NC(=O)[C@H](CCCNC(=N)N)NC(=O)[C@H](CO)NC(=O)[C@H](Cc2ccc(O)cc2)NC(=O)[C@H](C)NC(=O)[C@@H]2CCCN2C1=O (Ac-CPAYSRYLDC-NH2; disulfide 1-10) | Non-Toxic | > 25 | > 25 | 0.55 | 0.55 | > 25 | 8.3 | > 25 | > 25 | 0.354 | > 25 | > 25 | 0.398 | 30 | > 25 | > 25 | 1.77 | > 25 | 15 | > 25 | Activity (CT26 [24]): inactive; Activity (CT26 [25]): inactive; inhibition in vivo at 12.3 mg/kg (CT26 [26]): 36.4%; Activity (CT26 [27]): inactive; Activity [28]: Non-Toxic; Activity (CT26 [29]): inactive; Activity (CT26 [30]): Active; inhibition [31]: Dose-dependent effect |
